# Shown are actives, neighbours in structure and some others; about 0.57% of the full set was active somewhere.
# VLA-4 inh = inhibition in a human VLA-4 binding assay; P13612; VLA-4 expressing cells, ligand binding flow cytometry; inhibition, % (about 7 µM as worked out from the volumes in the protocol); 0.2% of 330,000 active; AID 2557; in the data active means inhibition above about 50%
# Arr AP2 block = blocks beta-arrestin peptide binding to AP2 adaptin. FITC-arrestin peptide / GST-AP2 beads, flow cytometry; AP2 beta2 appendage carries R879A mutation. inhibition, % at 10 µM. 0.31% of 340,000 active;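 active means inhibition above a set limit, near 3 SD of compounds lacking own fluorescence, cut at about 54% in these data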;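 further: plate controls were DMSO wells for no effect and 5 µM unlabelled arrestin peptide for full effect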
#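 system = GST-tagged AP2 beta2-adaptin appendage (R879A) on 4 µm glutathione beads | reagent = FITC-labelled arrestin peptide probe, 50 nM final | schedule = compound with beads 12 min RT, then probe 1 h RT | signal = HyperCyt-sampled flow cytometry, FL1 channel, ex 488/em 535 nm | read-out = percent response from loss of bead-bound FITC fluorescence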
# p-CIP stab down = lowers stability of the mouse p/CIP coactivator protein; AID 1984; 0.01% of 290,000 active; Q05BA5; F442A p/CIP-EGFP cells, EGFP fluorescence, 16 h; decrease of EGFP signal, % at 10 µM;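 active means EGFP signal decrease of at least 30% at 10 µM or well 3 SD below plate mean, unless failing retest; inactive means the rest, including hits failing retest or dose response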
# Target sequence (Q05BA5 1-1403): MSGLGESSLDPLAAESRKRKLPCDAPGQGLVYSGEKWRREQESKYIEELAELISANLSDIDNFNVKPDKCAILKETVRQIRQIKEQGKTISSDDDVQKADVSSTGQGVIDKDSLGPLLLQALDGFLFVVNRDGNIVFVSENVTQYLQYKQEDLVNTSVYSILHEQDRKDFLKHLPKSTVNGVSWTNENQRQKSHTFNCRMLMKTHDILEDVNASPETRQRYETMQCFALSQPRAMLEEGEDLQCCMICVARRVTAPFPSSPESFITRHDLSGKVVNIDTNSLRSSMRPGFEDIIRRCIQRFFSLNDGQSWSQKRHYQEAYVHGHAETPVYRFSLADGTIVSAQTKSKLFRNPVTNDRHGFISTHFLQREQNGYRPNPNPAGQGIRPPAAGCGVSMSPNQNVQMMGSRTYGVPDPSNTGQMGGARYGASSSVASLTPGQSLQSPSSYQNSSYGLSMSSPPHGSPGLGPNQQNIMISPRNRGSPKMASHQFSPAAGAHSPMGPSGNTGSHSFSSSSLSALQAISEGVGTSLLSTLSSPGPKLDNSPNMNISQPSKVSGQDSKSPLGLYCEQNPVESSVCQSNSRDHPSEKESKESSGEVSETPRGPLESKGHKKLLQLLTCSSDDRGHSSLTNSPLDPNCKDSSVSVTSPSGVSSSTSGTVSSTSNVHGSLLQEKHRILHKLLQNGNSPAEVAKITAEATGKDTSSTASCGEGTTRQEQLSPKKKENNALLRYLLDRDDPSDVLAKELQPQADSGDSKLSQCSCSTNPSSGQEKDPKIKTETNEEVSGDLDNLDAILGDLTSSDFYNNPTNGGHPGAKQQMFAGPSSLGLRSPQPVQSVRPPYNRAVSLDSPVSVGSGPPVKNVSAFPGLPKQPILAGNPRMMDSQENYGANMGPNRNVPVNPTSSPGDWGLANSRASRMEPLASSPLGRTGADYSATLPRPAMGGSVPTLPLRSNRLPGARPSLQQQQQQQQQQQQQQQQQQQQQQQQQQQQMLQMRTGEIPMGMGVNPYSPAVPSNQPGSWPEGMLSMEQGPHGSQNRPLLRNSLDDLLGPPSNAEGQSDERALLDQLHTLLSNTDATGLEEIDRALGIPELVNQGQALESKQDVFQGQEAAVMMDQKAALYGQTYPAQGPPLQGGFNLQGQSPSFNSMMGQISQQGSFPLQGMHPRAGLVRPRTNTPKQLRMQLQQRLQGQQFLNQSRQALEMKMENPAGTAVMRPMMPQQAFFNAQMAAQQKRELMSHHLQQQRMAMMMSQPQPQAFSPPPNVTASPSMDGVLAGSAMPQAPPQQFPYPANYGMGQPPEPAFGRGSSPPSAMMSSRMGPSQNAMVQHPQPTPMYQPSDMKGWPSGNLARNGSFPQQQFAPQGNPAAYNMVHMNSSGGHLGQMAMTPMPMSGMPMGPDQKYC
# GASC-1 inh = blocks human GASC-1 demethylase activity. Q9H3R0. GST-JMJD2C(1-420) H3K9me3 demethylation, DELFIA europium. inhibition, % at 2.35 µM. 0.069% of 330,000 active. AID 2099;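 active means more than half of a compound's replicate wells show inhibition beyond 50%, single wells judged on their own value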;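 further: signal counts dimethyl H3K9 product captured on neutravidin plate; 0% = median of DMSO wells and 100% = 0.3 times that DMSO median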
# Arr-AP2 CP1 = inhibitors of human beta-arrestin and AP2 interaction | shares compounds with Arr AP2 block | GST-AP2 beads, FITC arrestin peptide binding, flow cytometry; GST-fused beta2-adaptin appendage, R879A mutant | inhibition, % at 10 µM | 2% of 1,300 active;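 active means inhibition above a set limit, roughly 3 SD of non-fluorescent compound noise, cut at about 38% in these data; inactive means inhibition at or below that limit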;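 further: loss of bead fluorescence from 50 nM FITC arrestin peptide bound to appendage; 0% = negative control wells and 100% = excess unlabelled arrestin peptide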
# GST-FITC bead = GST-GSH bead binding interference, counter-screen | shares compounds with Arr AP2 block | inhibition, % at 10 µM | GST-fluorescein binding to GSH beads, fluorescence | 2% of 1,300 active;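 active means inhibition above 50%, about 3 SD of the inhibition seen with non-fluorescent compounds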;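 further: fluorescein maleimide labelled GST captured on 4 micron glutathione beads; higher means more loss of bead fluorescence from quenching or blocked binding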
# * hit, by the source's call; i = inactive; nt = not tested or not shown.
SMILES,VLA-4 inh,Arr AP2 block,p-CIP stab down,GASC-1 inh,Arr-AP2 CP1,GST-FITC bead
Cc1[nH]c2ccccc2c1-c1csc(NC(=O)CN2CCOCC2)n1,-7,57*,-9,-10,-2,5
COc1ccc(C2C(=O)c3ccccc3C2=O)cc1OC,5,61*,-4,-9,6,-4
Cc1ccc(S(=O)(=O)Nc2ccc(S(=O)(=O)Nc3nccs3)cc2)c([N+](=O)[O-])c1,2,-7,0,-2,nt,nt
CCc1cccc(NC(=O)Cc2cn(C)c3ccccc23)c1,6,11,-1,-4,nt,nt
CC(OC(=O)c1ccc(Cl)nc1)C(=O)NCc1ccc2c(c1)OCO2 (stereo not drawn),-1,61*,nt,-21,9,0
O=C(NCc1ccco1)C1CC(=O)N(c2cccc(Cl)c2)C1 (stereo not drawn),19,-2,0,-8,nt,nt
O=C1c2ccccc2C(=O)N1c1cccc2cccnc12,23,58*,-24,-7,-4,-5
Cc1ccc(-n2c(SCC(=O)Nc3cc(C)on3)nc3c([nH]c4ccccc43)c2=O)cc1,-15,92*,-10,-2,10,23
CCOC(=O)C1=C(COC(=O)CCC(=O)c2ccc(C)cc2)NC(=O)NC1C (stereo not drawn),-2,-1,nt,-9,-4,-13
COc1ccc(N2CCN(C(CNS(=O)(=O)c3cc(F)ccc3F)c3cccnc3)CC2)cc1 (stereo not drawn),-4,84*,-13,5,16,-11
O=C(Nc1cccc(C(F)(F)F)c1)c1cc(S(=O)(=O)N2CCCCC2)ccc1N1CCOCC1,20,-1,-6,-4,nt,nt
COc1ccc(CN(Cc2cc3cc(OC)c(OC)cc3[nH]c2=O)C(=O)NC2CCCCC2)cc1,-7,2,-5,-2,9,-3
CCCNc1nc(NCC)nc(OC)n1,15,64*,-26,-6,13,-6
COc1ccc(C(=O)CSC2=NS(=O)(=O)c3cc(Cl)ccc3N2)cc1,6,-7,nt,6,nt,nt
CC1C(c2ccccc2)=[N+]([O-])C2(CCCCC2)N1O (stereo not drawn),14,74*,2,3,-9,-6
CCN1C(=O)/C(=C/C=C2/Sc3ccc4ccccc4c3N2CCO)SC1=S,i,4,-48,-8,nt,nt
Cc1cnc(C(=O)Nc2ccc(OC(F)(F)F)cc2)cn1,-12,55*,-19,1,5,-16
CCOC(=O)C1=C(COC(=O)CCc2ccc(CC)cc2)NC(=O)NC1C (stereo not drawn),0,-8,nt,nt,-1,1
COc1cccc(CNC(=O)c2cc(S(=O)(=O)N3CCOCC3)ccc2N2CCCC2)c1,-7,-11,nt,3,21,7
O=C1CCCC/C1=N\Nc1ccc(OCc2ccccc2)cc1,-3,98*,3,1,-2,22
O=C(Nc1ccc2c(c1)OCCO2)c1cnc2n(c1=O)CCS2,-3,-9,-6,4,nt,nt
COC(=O)c1cc(S(=O)(=O)N2CCN(c3ccc(F)cc3)CC2)cn1C,11,6,-10,1,nt,nt
CCC1(C)Cc2c(C#N)c(N)sc(=S)c2CO1 (stereo not drawn),8,6,-15,-1,nt,nt
CC(=O)Nc1cccc(OCc2cnc(Cl)s2)c1,2,-1,5,9,nt,nt
Cc1cnc(C(=O)N2CCc3c([nH]c4ccccc34)C2c2ccc(F)cc2)cn1 (stereo not drawn),18,-2,10,-1,nt,nt
SMILES,VLA-4 inh,Arr AP2 block,p-CIP stab down,GASC-1 inh,Arr-AP2 CP1,GST-FITC bead
O=C(NCCc1ccc(F)cc1)NC12CC3CC(CC(C3)C1)C2,-12,13,0,15,nt,nt
CC1CCN(c2ccc(C(F)(F)F)cc2N)CC1,1,33,-3,-2,nt,nt
CC1CCCN(C2(O)C(=O)Nc3ccc(Cl)cc32)C1 (stereo not drawn),13,57*,-3,-10,12,-1
CC(=O)[C@H]1[C@H](CCc2ccccc2)NC(=O)N(Cc2ccccc2)[C@@H]1C,-16,4,-7,5,nt,nt
O=C(Nc1nnc(-c2ccc(Cl)s2)o1)C1CC1,11,2,-35,-17,nt,nt
CCN(CC(=O)Nc1c(F)cccc1F)C(=O)/C=C/c1ccc2ccccc2n1,-4,60*,nt,-16,22,5
Cc1ccc(S(=O)(=O)N2CCC(C(=O)N/N=C/c3cccn3C)CC2)cc1,14,-5,nt,-1,nt,nt
O=C(NNC1=NS(=O)(=O)c2ccccc21)c1ccc(Cl)cc1,2,58*,-2,6,-11,0
Cc1cc(S(=O)(=O)N2CCCC2)ccc1OCC(=O)Nc1ccccc1,-25,64*,10,-12,-8,-13

# Screening results deposited in PubChem BioAssay by several laboratories.
